Source: PubChem
Rows were chosen to be rich in hits. Some 2.5% of all compounds tested hit in one or more screens of this group.
HTR2A ag: activates the mouse 5-HT2A serotonin receptor | P35363 | CHO-K1 mHTR2A beta-arrestin complementation, luminescence; percent of 30 µM serotonin response | activation, % at 7.6 µM | 360,000 tested, 0.66% active;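 active = activation above a run cutoff, the mean activation of all tested compounds plus 3 SD, cut at about 14% in these data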;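 note: 0% = plate median of compound wells and 100% = 30 µM serotonin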
VIM-2 inh: blocks Pseudomonas aeruginosa VIM-2 metallo-beta-lactamase. AID 1527. 290,000 tested, 0.89% active. purified VIM-2, nitrocefin hydrolysis, epi-absorbance fluorescence. inhibition, % at 5.6 µM;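 active = inhibition above the mean of all tested compounds plus 3 SD, cutoff set per screening run, cut at about 7.5% in these data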;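 note: red hydrolysis product quenches plate fluorescence so inhibitors raise well fluorescence; 0% = enzyme with DMSO and 100% = DMSO without enzyme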
dFosB act: activators of mouse delta FosB homodimer; P13346; 340,000 tested, 0.99% active; purified delta FosB, TAMRA-CDK5 oligo fluorescence polarization; percent of positive-control signal above neutral wells; activation, % at 25 µM;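 active = mean activation above about 17%, with every replicate also reaching it, limit read from the data, passing the limit was not always enough; inconclusive = only one of the two conditions met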
IMP-1 inhibitor: blocks Pseudomonas aeruginosa IMP-1 metallo-beta-lactamase; purified IMP-1, nitrocefin hydrolysis, epi-absorbance fluorescence; inhibition, % at 5.6 µM; 290,000 tested, 0.45% active; AID 1556;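 active = inhibition above the mean plus 3 SD of all compounds in the same screening run, cut at about 4.5% in these data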;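 note: 0% = IMP-1 with DMSO and 100% = DMSO wells lacking enzyme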
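System: purified recombinant IMP-1 beta-lactamase. Medium: Zinc- and detergent-supplemented HEPES buffer, pH 7.1. Compound: one 5.6 µM dose […]. Schedule: 15 min preincubation plus 25 min reaction at 25 °C. Technique: Epi-absorbance fluorescence, 480 nm excitation, 530 nm emission.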
OPRM1 ag: counter-screen for mouse HTR2A agonists: human mu opioid receptor agonists. shares compounds with HTR2A ag. U2OS OPRM1 beta-arrestin PathHunter, luminescence; DMSO 0%, DAMGO 9.3 µM 100%. activation, % at 9.3 µM. 2,300 tested, 5.3% active;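 active = mean activation above the mean of DMSO-only wells plus 3 SD, cut at about 0.5% in these data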
Target sequence (P35372 whole entry, looked up): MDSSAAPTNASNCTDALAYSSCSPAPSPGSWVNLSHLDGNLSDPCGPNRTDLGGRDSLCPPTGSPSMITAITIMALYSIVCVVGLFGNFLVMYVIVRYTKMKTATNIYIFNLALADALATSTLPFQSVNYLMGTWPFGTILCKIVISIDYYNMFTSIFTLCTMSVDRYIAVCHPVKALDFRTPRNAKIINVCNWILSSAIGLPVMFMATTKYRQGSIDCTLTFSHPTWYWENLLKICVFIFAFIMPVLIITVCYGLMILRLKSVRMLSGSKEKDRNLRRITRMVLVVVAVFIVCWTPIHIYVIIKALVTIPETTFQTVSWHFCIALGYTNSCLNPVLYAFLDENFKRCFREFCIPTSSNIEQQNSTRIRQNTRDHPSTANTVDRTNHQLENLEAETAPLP
HTR2A ag conf: confirmation of mouse HTR2A serotonin receptor agonists; shares compounds with HTR2A ag; CHO-K1 PathHunter beta-arrestin recruitment, luminescence; DMSO 0%, 30 µM serotonin 100%; activation, % at 7.6 µM; 2,300 tested, 19% active;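 active = mean activation across triplicates above the hit threshold derived in the original primary screen, cut at about 15% in these data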
An asterisk follows results filed as active.

What do the screens show for `CC(Cc1cccs1)NC(=O)CCCn1nnnc1CN1CCOCC1` (stereo not drawn)?
HTR2A ag: 1; VIM-2 inh: -1; dFosB act: 4; IMP-1 inhibitor: -1

What do the screens show for `c1ccc(N2CCN(c3nnc(Cc4cccnc4)c4ccccc34)CC2)nc1`?
HTR2A ag: 17*; VIM-2 inh: -1; dFosB act: -3; IMP-1 inhibitor: -2; OPRM1 ag: 0; HTR2A ag conf: 3

What do the screens show for `COc1ccc(NC(=O)Nc2nc(C(N)Cc3ccc(C(F)(F)F)cc3)cs2)cc1` (stereo not drawn)?
HTR2A ag: 21*; OPRM1 ag: 1.5*; HTR2A ag conf: 9

What do the screens show for `CCC(C)NC(=O)C1CCN(S(=O)(=O)c2cc([N+](=O)[O-])ccc2Cl)CC1` (stereo not drawn)?
HTR2A ag: 24*; VIM-2 inh: -3; dFosB act: -7; IMP-1 inhibitor: -3; OPRM1 ag: 0; HTR2A ag conf: -2

How did Cc1cc(OC(=O)c2cc(Cl)ccc2Cl)c([N+](=O)[O-])c(=O)[nH]1 do in these assays?
HTR2A ag: -2; VIM-2 inh: -1; dFosB act: -3; IMP-1 inhibitor: -1

What do the screens show for `CCCCN1C(=O)C(CC(=O)NCc2cccc3ccccc23)CC(C(=O)N2CCOCC2)=C1C` (stereo not drawn)?
HTR2A ag: 15*; OPRM1 ag: 0; HTR2A ag conf: 4

How did COc1ccc(CC(=O)NCCc2ccc(OC)c(OC)c2)cc1 do in these assays?
HTR2A ag: 3; VIM-2 inh: -2; dFosB act: -3; IMP-1 inhibitor: -2

Results for COc1cc(NC(=O)Nc2nc(C(N)Cc3ccc(C(F)(F)F)cc3)cs2)cc(OC)c1OC (stereo not drawn) ?
HTR2A ag: 42*; OPRM1 ag: 0; HTR2A ag conf: 29*

Results for CCn1cc(C(=O)NCCCN2CCCC(C)C2)c(=O)c2cc(S(=O)(=O)N3CCOCC3)ccc21 (stereo not drawn) ?
HTR2A ag: 21*; VIM-2 inh: 0; dFosB act: -3; IMP-1 inhibitor: -3; OPRM1 ag: -1; HTR2A ag conf: -5

Results for CC(=O)Nc1ccc(Nc2cc(C)nc3c(-c4ccc(Cl)cc4)c(C)nn23)cc1 ?
HTR2A ag: -1; VIM-2 inh: 0; dFosB act: -5; IMP-1 inhibitor: -2

How did O=C(NCCCN1CCN(c2cccc(Cl)c2)CC1)c1cccc(N2CCCC2=O)c1 do in these assays?
HTR2A ag: 17*; VIM-2 inh: -4; dFosB act: -6; IMP-1 inhibitor: -3; OPRM1 ag: -1; HTR2A ag conf: 4

What do the screens show for `C[C@H](CO)N1C[C@H](C)[C@H](CN(C)S(=O)(=O)c2cccc(F)c2)Oc2ncc(-c3cccc(C(=O)N(C)C)c3)cc2C1=O`?
HTR2A ag: -4

What do the screens show for `COc1cccc(COC(=O)C(Cc2ccccc2)NC(=O)c2ccco2)c1` (stereo not drawn)?
HTR2A ag: 17*; OPRM1 ag: 0; HTR2A ag conf: 9

How did CC(CN1CCCCC1)OC(=O)/C=C/c1ccccc1 (stereo not drawn) do in these assays?
HTR2A ag: 17*; VIM-2 inh: -1; dFosB act: -2; IMP-1 inhibitor: -2; OPRM1 ag: -1; HTR2A ag conf: 1

How did COc1ccc(S(=O)(=O)N(C)CC(=O)N2CCCCC2)cc1Cl do in these assays?
HTR2A ag: 15*; VIM-2 inh: -1; dFosB act: -6; IMP-1 inhibitor: 1; OPRM1 ag: -1; HTR2A ag conf: -1

How did CCC(CO)Oc1cc(NC(=O)c2cccc(Cl)c2)c2ncn(C(C)C)c2c1 (stereo not drawn) do in these assays?
HTR2A ag: -1; dFosB act: -3

Results for Cc1ccnc(SCC(=O)NC2CCCCCC2)n1 ?
HTR2A ag: 11; VIM-2 inh: -1; dFosB act: -6; IMP-1 inhibitor: -1

How did COCCCNc1nc(N)c([N+](=O)[O-])c(Nc2cc(OC)ccc2OC)n1 do in these assays?
HTR2A ag: -1; VIM-2 inh: -1; dFosB act: -1; IMP-1 inhibitor: -3

How did CC(C(=O)Nc1ccccc1)N1C(=O)c2ccccc2C1=O (stereo not drawn) do in these assays?
HTR2A ag: 7; VIM-2 inh: -5; dFosB act: -14; IMP-1 inhibitor: -2

What do the screens show for `COc1ccccc1C(CC(=O)O)NS(=O)(=O)c1ccc2c(c1)N(C(C)=O)CC(C)O2` (stereo not drawn)?
HTR2A ag: 5; VIM-2 inh: -1; dFosB act: -13; IMP-1 inhibitor: 0

What do the screens show for `CCOc1ccccc1NC(=O)CCS(=O)(=O)c1ccc(OC)cc1`?
HTR2A ag: -4; VIM-2 inh: 3; dFosB act: -2; IMP-1 inhibitor: 0
